Assay [1] has as its target RAC-alpha serine/threonine-protein kinase (Homo sapiens, UniProt P31749). Put plainly: Inhibition of AKT (unknown origin) using poly [Glu, Try] 4:1 as substrate in presence of [gamma-33P]ATP. In a few lines:
(§1)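 Radiometric assay on recombinant kinase: ³³P incorporation into the kinase substrate was measured and activity was expressed relative to a DMSO control.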

For assay [2], the target named is Mast/stem cell growth factor receptor Kit (Homo sapiens, UniProt P10721). Put plainly: Inhibition of wild-type human partial length KIT (I571 to D952 residues) expressed in bacterial expression system using poly [Glu, Try] 4:1 as substrate in presence of [gamma-33P]ATP. A digest of the protocol:
as §1

Assay [3] concerns the target Hepatocyte growth factor receptor (Homo sapiens, UniProt P08581). Put plainly: Inhibition of wild-type human partial length MET (D1010 to S1367 residues) expressed in bacterial expression system using poly [Glu, Try] 4:1 as substrate in presence of [gamma-33P]ATP. In a few lines:
as §1

In assay [4] the target is T1, Receptor-type tyrosine-protein kinase FLT3 (Homo sapiens, UniProt P36888).
T1 sequence (P36888 whole entry): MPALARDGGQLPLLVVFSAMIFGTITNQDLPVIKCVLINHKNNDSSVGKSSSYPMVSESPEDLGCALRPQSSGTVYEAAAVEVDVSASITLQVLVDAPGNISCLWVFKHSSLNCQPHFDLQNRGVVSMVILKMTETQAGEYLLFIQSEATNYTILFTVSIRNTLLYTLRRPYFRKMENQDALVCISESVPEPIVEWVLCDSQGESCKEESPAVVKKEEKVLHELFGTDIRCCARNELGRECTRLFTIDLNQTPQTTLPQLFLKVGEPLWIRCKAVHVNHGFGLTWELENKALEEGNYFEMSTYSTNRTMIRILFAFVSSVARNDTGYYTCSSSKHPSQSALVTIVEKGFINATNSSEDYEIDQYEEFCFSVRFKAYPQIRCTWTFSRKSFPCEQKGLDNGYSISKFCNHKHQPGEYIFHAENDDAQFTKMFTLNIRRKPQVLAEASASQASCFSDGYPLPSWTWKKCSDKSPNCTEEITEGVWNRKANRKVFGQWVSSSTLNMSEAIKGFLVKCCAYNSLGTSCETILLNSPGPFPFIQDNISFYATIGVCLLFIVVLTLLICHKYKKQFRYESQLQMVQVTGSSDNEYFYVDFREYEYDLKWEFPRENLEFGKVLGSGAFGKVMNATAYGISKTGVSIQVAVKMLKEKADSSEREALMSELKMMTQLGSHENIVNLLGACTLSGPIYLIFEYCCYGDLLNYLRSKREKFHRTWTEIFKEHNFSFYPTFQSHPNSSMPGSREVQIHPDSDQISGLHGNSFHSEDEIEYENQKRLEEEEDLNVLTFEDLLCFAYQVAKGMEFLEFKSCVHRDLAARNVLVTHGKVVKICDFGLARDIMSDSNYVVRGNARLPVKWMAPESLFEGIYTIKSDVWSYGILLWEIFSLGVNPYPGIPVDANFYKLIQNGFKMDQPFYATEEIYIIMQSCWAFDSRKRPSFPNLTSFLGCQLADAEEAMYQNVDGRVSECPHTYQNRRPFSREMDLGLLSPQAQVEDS
Kind of assay: Inhibition of wild-type human partial length FLT3 (V592 to Y969 residues) expressed in bacterial expression system using poly [Glu, Try] 4:1 as substrate in presence of [gamma-33P]ATP.

Assay [5] concerns the target Serine/threonine-protein kinase mTOR (Homo sapiens, UniProt P42345). Put plainly: Inhibition of wild-type human partial length MTOR (L1382 to W2549 residues) expressed in mammalian expression system using poly [Glu, Try] 4:1 as substrate in presence of [gamma-33P]ATP. In a few lines: as §1
The target of assay [6] is Proto-oncogene tyrosine-protein kinase receptor Ret (Homo sapiens, UniProt P07949). Kind of assay: Inhibition of wild-type human partial length RET (E713 to D1014 residues) expressed in bacterial expression system using poly [Glu, Try] 4:1 as substrate in presence of [gamma-33P]ATP. A digest of the protocol: as §1
Proto-oncogene tyrosine-protein kinase receptor Ret, sequence (P07949 whole entry, the tested form may be a part): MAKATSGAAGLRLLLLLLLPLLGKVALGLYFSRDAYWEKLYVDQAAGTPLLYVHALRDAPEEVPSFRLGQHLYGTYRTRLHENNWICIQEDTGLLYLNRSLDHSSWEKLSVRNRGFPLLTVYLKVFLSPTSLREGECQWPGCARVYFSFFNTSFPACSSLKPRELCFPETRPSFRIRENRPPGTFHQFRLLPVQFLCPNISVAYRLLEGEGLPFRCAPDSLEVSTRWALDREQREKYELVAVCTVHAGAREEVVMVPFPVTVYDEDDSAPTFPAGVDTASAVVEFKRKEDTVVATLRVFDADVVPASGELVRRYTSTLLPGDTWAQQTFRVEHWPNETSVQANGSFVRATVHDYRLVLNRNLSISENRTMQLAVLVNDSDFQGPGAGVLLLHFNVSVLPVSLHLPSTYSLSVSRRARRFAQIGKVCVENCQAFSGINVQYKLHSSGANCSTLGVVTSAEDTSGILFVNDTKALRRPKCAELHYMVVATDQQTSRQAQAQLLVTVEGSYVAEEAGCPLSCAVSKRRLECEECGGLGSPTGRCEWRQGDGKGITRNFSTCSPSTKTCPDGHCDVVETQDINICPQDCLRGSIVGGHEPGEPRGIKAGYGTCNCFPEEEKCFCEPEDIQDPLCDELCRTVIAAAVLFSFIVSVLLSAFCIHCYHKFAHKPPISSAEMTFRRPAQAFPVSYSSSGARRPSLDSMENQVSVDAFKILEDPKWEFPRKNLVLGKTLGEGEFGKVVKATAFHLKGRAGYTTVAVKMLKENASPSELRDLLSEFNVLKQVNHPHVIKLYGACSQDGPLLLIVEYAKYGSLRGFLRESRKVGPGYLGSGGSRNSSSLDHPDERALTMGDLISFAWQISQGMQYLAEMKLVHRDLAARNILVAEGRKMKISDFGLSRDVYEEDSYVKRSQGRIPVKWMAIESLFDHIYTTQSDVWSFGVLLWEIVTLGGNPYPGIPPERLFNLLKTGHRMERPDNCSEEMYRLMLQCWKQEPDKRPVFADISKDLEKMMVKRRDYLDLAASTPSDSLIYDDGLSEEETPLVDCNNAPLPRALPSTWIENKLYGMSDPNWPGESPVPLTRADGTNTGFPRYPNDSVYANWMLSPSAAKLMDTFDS
The target in assay [7] is T2, Tyrosine-protein kinase receptor TYRO3 (Homo sapiens, UniProt Q06418).
T2 sequence (Q06418 whole entry): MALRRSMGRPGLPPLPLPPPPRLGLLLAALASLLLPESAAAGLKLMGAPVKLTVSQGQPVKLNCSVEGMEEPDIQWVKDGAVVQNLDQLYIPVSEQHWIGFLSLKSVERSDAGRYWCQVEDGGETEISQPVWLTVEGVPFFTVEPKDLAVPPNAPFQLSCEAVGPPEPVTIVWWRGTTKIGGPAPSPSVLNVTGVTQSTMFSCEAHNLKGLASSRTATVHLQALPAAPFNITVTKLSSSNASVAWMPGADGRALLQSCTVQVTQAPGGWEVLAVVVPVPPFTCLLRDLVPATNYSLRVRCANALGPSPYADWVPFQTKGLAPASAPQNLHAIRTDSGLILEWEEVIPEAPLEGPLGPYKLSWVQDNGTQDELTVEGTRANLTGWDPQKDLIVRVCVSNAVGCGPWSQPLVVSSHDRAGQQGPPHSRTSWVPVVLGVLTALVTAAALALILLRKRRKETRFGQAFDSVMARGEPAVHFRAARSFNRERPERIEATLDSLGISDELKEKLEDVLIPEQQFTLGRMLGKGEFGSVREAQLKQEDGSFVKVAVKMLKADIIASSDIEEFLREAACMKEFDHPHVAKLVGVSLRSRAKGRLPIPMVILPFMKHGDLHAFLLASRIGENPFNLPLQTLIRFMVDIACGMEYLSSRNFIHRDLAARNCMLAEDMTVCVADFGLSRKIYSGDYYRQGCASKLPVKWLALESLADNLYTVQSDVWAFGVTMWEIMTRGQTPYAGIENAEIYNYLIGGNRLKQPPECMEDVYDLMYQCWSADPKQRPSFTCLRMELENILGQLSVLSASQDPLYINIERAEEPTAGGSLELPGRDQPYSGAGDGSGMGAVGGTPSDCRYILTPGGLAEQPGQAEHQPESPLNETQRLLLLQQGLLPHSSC
Kind of assay: Inhibition of wild-type human partial length TYRO3 (S497 to T814 residues) expressed in bacterial expression system using poly [Glu, Try] 4:1 as substrate in presence of [gamma-33P]ATP. In a few lines:
as §1

Mast/stem cell growth factor receptor Kit, sequence (P10721 whole entry, the tested form may be a part): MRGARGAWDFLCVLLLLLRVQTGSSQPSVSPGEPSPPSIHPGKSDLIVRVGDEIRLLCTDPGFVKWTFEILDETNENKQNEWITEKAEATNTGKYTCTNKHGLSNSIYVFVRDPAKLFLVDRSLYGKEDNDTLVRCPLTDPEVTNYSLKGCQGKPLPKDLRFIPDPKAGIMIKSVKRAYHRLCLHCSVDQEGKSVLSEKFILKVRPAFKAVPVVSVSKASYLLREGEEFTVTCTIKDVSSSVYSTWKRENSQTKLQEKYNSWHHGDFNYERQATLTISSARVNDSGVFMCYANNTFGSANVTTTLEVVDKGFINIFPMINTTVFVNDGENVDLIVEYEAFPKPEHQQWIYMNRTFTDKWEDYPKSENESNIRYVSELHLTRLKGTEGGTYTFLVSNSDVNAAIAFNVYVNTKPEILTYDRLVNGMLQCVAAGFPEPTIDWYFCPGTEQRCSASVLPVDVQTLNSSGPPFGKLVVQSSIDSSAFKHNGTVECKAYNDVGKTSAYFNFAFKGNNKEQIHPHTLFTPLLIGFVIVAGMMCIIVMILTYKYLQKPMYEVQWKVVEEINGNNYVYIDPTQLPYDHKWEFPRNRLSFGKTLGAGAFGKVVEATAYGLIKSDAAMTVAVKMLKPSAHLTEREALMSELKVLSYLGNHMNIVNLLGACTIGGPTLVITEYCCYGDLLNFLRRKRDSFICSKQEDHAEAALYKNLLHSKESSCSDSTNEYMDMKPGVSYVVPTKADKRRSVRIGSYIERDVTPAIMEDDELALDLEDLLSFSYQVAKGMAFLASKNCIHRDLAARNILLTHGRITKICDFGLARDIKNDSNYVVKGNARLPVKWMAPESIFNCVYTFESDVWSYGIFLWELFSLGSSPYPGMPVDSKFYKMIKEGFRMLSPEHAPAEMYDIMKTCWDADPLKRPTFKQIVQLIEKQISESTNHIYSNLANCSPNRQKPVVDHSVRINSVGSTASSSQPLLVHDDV
RAC-alpha serine/threonine-protein kinase, sequence (P31749 whole entry): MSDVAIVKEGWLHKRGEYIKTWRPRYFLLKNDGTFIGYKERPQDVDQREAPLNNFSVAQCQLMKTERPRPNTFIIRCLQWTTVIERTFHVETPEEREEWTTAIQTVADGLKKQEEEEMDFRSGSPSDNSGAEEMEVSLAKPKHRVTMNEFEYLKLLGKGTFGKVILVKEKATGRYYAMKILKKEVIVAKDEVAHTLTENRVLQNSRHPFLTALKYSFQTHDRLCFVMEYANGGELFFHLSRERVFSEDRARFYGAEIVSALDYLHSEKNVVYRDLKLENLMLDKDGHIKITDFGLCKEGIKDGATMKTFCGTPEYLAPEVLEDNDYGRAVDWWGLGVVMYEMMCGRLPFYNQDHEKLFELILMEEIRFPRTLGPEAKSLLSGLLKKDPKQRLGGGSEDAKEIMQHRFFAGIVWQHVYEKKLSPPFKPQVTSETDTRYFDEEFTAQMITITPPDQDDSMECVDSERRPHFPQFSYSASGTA
Hepatocyte growth factor receptor, sequence (P08581 whole entry, the tested form may be a part): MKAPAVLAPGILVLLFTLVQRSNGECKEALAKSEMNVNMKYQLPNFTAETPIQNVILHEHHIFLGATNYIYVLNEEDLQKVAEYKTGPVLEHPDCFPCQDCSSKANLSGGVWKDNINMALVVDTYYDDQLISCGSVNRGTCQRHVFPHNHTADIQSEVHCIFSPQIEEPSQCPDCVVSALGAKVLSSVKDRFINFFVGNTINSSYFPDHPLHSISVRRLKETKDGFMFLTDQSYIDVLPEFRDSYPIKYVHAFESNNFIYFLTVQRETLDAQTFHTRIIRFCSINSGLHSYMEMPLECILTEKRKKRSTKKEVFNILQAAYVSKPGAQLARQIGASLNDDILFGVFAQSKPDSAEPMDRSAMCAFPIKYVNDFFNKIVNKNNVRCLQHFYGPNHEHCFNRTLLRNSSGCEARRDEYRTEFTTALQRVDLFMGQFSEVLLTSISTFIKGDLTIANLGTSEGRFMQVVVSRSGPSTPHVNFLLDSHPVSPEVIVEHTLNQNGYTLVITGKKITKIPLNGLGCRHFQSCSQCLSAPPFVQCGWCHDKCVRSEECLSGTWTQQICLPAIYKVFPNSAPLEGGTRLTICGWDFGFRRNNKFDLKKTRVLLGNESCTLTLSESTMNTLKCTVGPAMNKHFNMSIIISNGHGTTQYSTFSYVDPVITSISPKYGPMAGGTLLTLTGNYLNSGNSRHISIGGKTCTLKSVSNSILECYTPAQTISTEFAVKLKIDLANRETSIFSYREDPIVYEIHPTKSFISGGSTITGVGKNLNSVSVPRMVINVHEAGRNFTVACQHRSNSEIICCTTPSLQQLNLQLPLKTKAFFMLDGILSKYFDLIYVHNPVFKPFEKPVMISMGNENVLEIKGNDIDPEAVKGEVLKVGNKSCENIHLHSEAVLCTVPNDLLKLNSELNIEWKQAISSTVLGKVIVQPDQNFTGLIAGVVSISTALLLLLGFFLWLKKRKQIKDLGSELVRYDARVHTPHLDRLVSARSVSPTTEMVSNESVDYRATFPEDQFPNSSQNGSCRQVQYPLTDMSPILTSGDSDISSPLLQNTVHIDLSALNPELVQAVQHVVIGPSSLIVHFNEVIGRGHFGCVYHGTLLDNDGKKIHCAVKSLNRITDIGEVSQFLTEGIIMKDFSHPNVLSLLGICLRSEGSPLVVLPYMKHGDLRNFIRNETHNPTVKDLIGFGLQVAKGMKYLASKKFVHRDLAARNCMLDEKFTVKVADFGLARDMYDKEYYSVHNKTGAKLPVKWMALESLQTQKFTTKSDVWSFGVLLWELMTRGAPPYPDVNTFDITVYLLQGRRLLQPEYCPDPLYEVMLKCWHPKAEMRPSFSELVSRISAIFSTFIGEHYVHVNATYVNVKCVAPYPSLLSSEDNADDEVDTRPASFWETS

Regarding `CNc1ncc2c(-c3ccc(N4CCN(C)CC4)nc3)nn(CC3CCCC3)c2n1`, the IC50 in assay [1] was more than 10 µM; in assay [2], 0.36 µM; in assay [3], 3.5 µM; in assay [4] it was 0.008 µM; in assay [5] it was more than 10 µM; in assay [6], 0.06 µM. In addition, the half-maximal inhibitory concentration (IC50) in assay [7] stood at 3.67 µM.

As for `CNc1ncc2c(-c3ccc(N4CCNCC4)cc3)nn(Cc3cn(Cc4ccccc4)nn3)c2n1`, the 50% inhibitory concentration (IC50) in assay [1], in assay [2], in assay [3], in assay [4], in assay [5] and in assay [6] was more than 10 µM throughout. The IC50 in assay [7] was more than 10 µM.

With `CNc1ncc2c(-c3ccc(N4CCNCC4)nc3)nn(Cc3cn(-c4ccsc4C(=O)OC)nn3)c2n1`, the IC50 is more than 10 µM in assay [1]; more than 10 µM in assay [2]; more than 10 µM in assay [3]; 0.86 µM in assay [4]; more than 10 µM in assay [5]; 0.43 µM in assay [6]. Further, the IC50 in assay [7] was more than 10 µM.

Turning to `CCN1CCN(c2ccc(-c3nn(CC4CCCC4)c4nc(NC)ncc34)cn2)CC1`, the IC50 in assay [1] is more than 10 µM; in assay [2], 1.8 µM; in assay [3] it was more than 10 µM; in assay [4] it was 0.1 µM; in assay [5], more than 10 µM; in assay [6], 0.44 µM. The IC50 in assay [7] is more than 10 µM.

On to `CNc1ncc2c(-c3ccc(OC)cc3)nn(CC3OCCO3)c2n1`, for which the half-inhibitory concentration (IC50) in assay [1] is more than 10 µM; in assay [2], more than 10 µM; in assay [3], more than 10 µM; in assay [4] it was 0.25 µM; in assay [5] it was more than 10 µM; in assay [6], 1.2 µM. Also, in assay [7], the IC50 is more than 10 µM.

For `CNc1ncc2c(-c3ccc(N4CCNCC4)nc3)nn(CC3OCCO3)c2n1`, the half-maximal inhibitory concentration (IC50) was more than 10 µM in assay [1]; 7.5 µM in assay [2]; more than 10 µM in assay [3]; 0.1 µM in assay [4]; more than 10 µM in assay [5]; 0.16 µM in assay [6]. Moreover, in assay [7], the IC50 was more than 10 µM.

Consider `CNc1ncc2c(-c3ccc(N4CCNCC4)nc3)nn(CC3CCCC3)c2n1`, for which the IC50 was more than 10 µM in assay [1]; 1.1 µM in assay [2]; 2.1 µM in assay [3]; 0.02 µM in assay [4]; more than 10 µM in assay [5]; 0.05 µM in assay [6]. For the same molecule, in assay [7], the IC50 is more than 10 µM.

With `CNc1ncc2c(-c3ccc(N4CCN(C)CC4)nc3)nn(Cc3cn(Cc4ccccc4)nn3)c2n1`, the concentration for half-maximal inhibition (IC50) is more than 10 µM in assay [1]; more than 10 µM in assay [2]; more than 10 µM in assay [3]; 0.7 µM in assay [4]; more than 10 µM in assay [5]; 0.9 µM in assay [6]. In addition, in assay [7], the IC50 was more than 10 µM.

For the molecule `CNc1ncc2c(-c3ccc(N4CCN(C(=O)C(C)(C)C)CC4)nc3)nn(CC3CCCC3)c2n1`, the IC50 in assay [1] was more than 10 µM; in assay [2] it was more than 10 µM; in assay [3], more than 10 µM; in assay [4], 0.3 µM; in assay [5], more than 10 µM; in assay [6], more than 10 µM. Besides, in assay [7], the IC50 was more than 10 µM.

For the molecule `CCN1CCN(c2ccc(-c3nn(Cc4cn(Cc5ccccc5)nn4)c4nc(NC)ncc34)cn2)CC1`, the IC50 was 1.9 µM in assay [1]; more than 10 µM in assay [2]; 6.3 µM in assay [3]; more than 10 µM in assay [4]; more than 10 µM in assay [5]; 6.2 µM in assay [6]. Also, in assay [7], the IC50 turned out to be 1.9 µM.

As to `CNc1ncc2c(-c3ccc(N4CCN(C(=O)C(C)(C)C)CC4)nc3)nn(Cc3cn(Cc4ccccc4)nn3)c2n1`, the 50% inhibitory concentration (IC50) is more than 10 µM in assay [1]; more than 10 µM in assay [2]; more than 10 µM in assay [3]; 1.2 µM in assay [4]; more than 10 µM in assay [5]; 4 µM in assay [6]. Also, the IC50 in assay [7] was more than 10 µM.

Take `Nc1nc(Nc2ccc3c(c2)CC[C@@H](N2CCCC2)CC3)nn1-c1cc2c(nn1)-c1ccccc1CCC2` [BEMCENTINIB]: the concentration for half-maximal inhibition (IC50) was more than 10 µM in assay [1]; 1 µM in assay [2]; 3.4 µM in assay [3]; 0.0009 µM in assay [4]; more than 10 µM in assay [5]; 0.003 µM in assay [6]. In assay [7], the 50% inhibitory concentration (IC50) amounted to 0.017 µM.

For the origin of these results see ChEMBL document CHEMBL4184298, “Development of Potent Inhibitors of Receptor Tyrosine Kinases by Ligand-Based Drug Design and Target-Biased Phenotypic Screening” (J Med Chem, 2018).
